# Assay results: ChEMBL document CHEMBL1938243, “Identification of novel, exosite-binding matrix metalloproteinase-13 inhibitor scaffolds” (Bioorg Med Chem Lett, 2011)
# Calls of active or inactive are those of the source. The calls are words filed in the database; no cut-off is given here.
# Assays:
# [1] = target: T1, Collagenase 3 (Homo sapiens, UniProt P45452); assay: Inhibition of human full length recombinant MMP13 using triple-helical fTHP-15 as substrate at 40 uM after 4 hrs by FRET assay
# How it was run: (§1)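 Inhibitors tested at 40 μM in a FRET assay with the triple-helical peptide substrate fTHP-15 (exosite-engaging), read as percent inhibition of enzyme activity. Enzyme levels: MMP-1 4 nM; MMP-2, MMP-9 and MMP-14 10 nM each; MMP-8 2 nM; MMP-13 2.3 nM.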
# [2] = target: T1, Collagenase 3; assay: Noncompetitive inhibition of human full length recombinant MMP13 using triple-helical fTHP-15 as substrate by Lineweaver-Burk plot analysis
# How it was run: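 Single-inhibitor kinetic assay of MMP-13 hydrolysis of the FRET triple-helical peptide fTHP-15, which engages protease exosites. Run to obtain the inhibition constant (Ki) and the inhibition modality, following previously described methods.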
# [3] = target: T2, Interstitial collagenase (Homo sapiens, UniProt P03956); assay: Inhibition of MMP1 expressed in Escherichia coli using triple-helical fTHP-15 as substrate after 4 hrs by FRET assay
# T2 sequence (P03956 whole entry): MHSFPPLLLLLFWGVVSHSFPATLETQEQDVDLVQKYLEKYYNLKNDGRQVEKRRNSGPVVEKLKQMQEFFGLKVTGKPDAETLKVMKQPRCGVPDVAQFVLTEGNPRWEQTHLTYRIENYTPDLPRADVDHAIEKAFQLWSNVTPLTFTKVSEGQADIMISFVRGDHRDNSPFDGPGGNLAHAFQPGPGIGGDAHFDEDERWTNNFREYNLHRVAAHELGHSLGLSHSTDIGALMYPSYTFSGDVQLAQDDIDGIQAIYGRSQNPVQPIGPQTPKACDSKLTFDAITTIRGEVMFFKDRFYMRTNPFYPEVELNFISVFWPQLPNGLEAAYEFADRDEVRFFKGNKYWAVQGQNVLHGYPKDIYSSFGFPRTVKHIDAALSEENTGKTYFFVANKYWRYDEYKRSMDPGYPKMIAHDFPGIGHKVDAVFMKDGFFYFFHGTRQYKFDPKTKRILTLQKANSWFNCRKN
# [4] = target: T3, Neutrophil collagenase (Homo sapiens, UniProt P22894); assay: Inhibition of MMP8 expressed in CHO-K1 cells using triple-helical fTHP-15 as substrate after 4 hrs by FRET assay; assay type: cell-based
# Target sequence in this assay (P22894 whole entry, the tested form may be a part): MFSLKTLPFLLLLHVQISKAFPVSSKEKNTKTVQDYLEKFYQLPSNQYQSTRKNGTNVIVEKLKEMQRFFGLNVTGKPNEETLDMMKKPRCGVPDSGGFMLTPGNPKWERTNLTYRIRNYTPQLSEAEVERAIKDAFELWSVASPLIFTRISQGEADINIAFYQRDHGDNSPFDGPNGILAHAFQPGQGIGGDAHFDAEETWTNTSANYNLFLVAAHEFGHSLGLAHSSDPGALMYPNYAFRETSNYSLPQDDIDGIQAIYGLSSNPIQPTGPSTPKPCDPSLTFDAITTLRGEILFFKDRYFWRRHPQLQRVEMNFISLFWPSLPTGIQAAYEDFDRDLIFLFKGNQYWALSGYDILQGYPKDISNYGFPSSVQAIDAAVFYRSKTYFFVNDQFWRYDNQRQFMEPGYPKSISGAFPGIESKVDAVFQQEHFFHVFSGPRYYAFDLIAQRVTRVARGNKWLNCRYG
# [5] = target: Disintegrin and metalloproteinase domain-containing protein 17 (Homo sapiens) (UniProt P78536); assay: Inhibition of TACE at 40 uM
# [6] = target: T4, Interstitial collagenase (Homo sapiens) (UniProt P03956); assay: Inhibition of MMP1 expressed in Escherichia coli using triple-helical fTHP-15 as substrate at 40 uM after 4 hrs by FRET assay; how it was run: as §1
# T4 sequence (whole entry): T2 sequence (P03956 whole entry)
# [7] = target: 72 kDa type IV collagenase (Homo sapiens) (UniProt P08253); assay: Inhibition of human MMP2 using triple-helical fTHP-15 as substrate at 40 uM after 4 hrs by FRET assay; how it was run: as §1
# [8] = target: T3, Neutrophil collagenase; assay: Inhibition of MMP8 expressed in CHO-K1 cells using triple-helical fTHP-15 as substrate at 40 uM after 4 hrs by FRET assay; how it was run: as §1
# Target sequence in this assay (P22894 101-467 limits assumed): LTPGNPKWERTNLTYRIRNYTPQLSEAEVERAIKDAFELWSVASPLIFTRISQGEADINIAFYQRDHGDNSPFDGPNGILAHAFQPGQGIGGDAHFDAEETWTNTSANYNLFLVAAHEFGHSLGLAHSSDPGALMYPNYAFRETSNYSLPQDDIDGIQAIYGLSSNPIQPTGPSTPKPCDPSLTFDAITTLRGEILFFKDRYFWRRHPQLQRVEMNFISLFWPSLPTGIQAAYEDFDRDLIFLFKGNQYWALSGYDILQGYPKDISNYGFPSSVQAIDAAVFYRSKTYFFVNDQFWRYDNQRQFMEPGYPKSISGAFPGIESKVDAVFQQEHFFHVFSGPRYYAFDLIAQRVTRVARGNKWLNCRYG
# [9] = target: Matrix metalloproteinase-9 (Homo sapiens) (UniProt P14780); assay: Inhibition of recombinant MMP9 using triple-helical fTHP-15 as substrate at 40 uM after 4 hrs by FRET assay; how it was run: as §1
# [10] = target: Matrix metalloproteinase-14 (Homo sapiens) (UniProt P50281); assay: Inhibition of MMP14 using triple-helical fTHP-15 as substrate at 40 uM after 4 hrs by FRET assay; how it was run: as §1
# [11] = target: T4, Interstitial collagenase (Homo sapiens); assay: Inhibition of MMP1 expressed in Escherichia coli assessed as residual activity using Knight SSP as substrate at 100 uM after 1.5 to 4 hrs by spectrofluorometric analysis relative to control
# [12] = target: 72 kDa type IV collagenase (Homo sapiens) (UniProt P08253); assay: Inhibition of human MMP2 assessed as residual activity using Knight SSP as substrate at 100 uM after 1.5 to 4 hrs by spectrofluorometric analysis relative to control
# [13] = target: Stromelysin-1 (Homo sapiens) (UniProt P08254); assay: Inhibition of MMP3 expressed in Escherichia coli assessed as residual activity using Knight SSP as substrate at 100 uM after 1.5 to 4 hrs by spectrofluorometric analysis relative to control
# [14] = target: T3, Neutrophil collagenase; assay: Inhibition of MMP8 expressed in CHO-K1 cells assessed as residual activity using Knight SSP as substrate at 100 uM after 1.5 to 4 hrs by spectrofluorometric analysis relative to control; assay type: cell-based
# Target sequence in this assay (P22894 101-467 limits assumed): as above
# [15] = target: Macrophage metalloelastase (Homo sapiens) (UniProt P39900); assay: Inhibition of MMP12 assessed as residual activity using Knight SSP as substrate at 100 uM after 1.5 to 4 hrs by spectrofluorometric analysis relative to control
# [16] = target: T1, Collagenase 3; assay: Inhibition of human full length recombinant MMP13 assessed as residual activity using Knight SSP as substrate at 100 uM after 1.5 to 4 hrs by spectrofluorometric analysis relative to control
# [17] = target: Matrix metalloproteinase-14 (Homo sapiens) (UniProt P50281); assay: Inhibition of MMP14 assessed as residual activity using Knight SSP as substrate at 100 uM after 1.5 to 4 hrs by spectrofluorometric analysis relative to control
# [18] = target: T5, Matrix metalloproteinase-20 (Homo sapiens) (UniProt O60882); assay: Inhibition of MMP20 assessed as residual activity using Knight SSP as substrate at 100 uM after 1.5 to 4 hrs by spectrofluorometric analysis relative to control
# T5 sequence (whole entry): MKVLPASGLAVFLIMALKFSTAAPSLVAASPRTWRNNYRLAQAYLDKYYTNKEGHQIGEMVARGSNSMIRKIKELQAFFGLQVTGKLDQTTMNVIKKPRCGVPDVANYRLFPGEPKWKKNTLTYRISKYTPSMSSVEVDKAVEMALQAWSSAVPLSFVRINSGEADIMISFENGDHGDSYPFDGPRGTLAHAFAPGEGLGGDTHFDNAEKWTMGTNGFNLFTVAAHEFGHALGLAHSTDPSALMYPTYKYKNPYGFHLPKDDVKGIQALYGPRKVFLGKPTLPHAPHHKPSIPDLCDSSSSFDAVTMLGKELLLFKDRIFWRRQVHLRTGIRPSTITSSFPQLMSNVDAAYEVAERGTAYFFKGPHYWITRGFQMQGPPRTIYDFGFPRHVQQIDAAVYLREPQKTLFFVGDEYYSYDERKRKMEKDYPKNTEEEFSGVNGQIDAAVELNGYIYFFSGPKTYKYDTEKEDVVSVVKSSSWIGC
# Sequence of Stromelysin-1 (Homo sapiens) (P08254 100-477 limits assumed): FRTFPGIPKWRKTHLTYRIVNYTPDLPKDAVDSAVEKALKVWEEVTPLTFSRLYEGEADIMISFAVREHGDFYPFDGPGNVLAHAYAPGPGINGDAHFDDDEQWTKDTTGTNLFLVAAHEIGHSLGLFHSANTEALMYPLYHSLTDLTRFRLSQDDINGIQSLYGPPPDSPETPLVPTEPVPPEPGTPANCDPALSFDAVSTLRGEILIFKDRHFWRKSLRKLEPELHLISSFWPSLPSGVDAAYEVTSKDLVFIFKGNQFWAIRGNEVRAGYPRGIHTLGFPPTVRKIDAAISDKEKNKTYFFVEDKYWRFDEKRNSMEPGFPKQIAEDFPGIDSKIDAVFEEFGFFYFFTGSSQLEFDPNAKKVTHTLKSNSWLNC
# Sequence of 72 kDa type IV collagenase (Homo sapiens) (P08253 110-660 limits assumed): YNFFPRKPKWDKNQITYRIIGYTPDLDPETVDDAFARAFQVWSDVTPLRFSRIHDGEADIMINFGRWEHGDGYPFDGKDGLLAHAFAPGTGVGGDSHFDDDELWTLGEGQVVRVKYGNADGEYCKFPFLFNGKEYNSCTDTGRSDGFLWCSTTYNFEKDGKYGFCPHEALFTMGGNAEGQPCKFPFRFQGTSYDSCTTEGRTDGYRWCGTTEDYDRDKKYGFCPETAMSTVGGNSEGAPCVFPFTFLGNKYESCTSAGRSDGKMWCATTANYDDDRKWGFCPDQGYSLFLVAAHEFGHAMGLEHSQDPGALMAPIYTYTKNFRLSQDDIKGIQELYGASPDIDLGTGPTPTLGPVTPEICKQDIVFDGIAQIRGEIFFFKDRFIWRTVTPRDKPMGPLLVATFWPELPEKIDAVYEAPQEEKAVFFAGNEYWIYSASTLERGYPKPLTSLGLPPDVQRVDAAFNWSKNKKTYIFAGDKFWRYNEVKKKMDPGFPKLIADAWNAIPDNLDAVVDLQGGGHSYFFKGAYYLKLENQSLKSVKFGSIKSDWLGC
# Sequence of Disintegrin and metalloproteinase domain-containing protein 17 (Homo sapiens) (P78536 whole entry, the tested form may be a part): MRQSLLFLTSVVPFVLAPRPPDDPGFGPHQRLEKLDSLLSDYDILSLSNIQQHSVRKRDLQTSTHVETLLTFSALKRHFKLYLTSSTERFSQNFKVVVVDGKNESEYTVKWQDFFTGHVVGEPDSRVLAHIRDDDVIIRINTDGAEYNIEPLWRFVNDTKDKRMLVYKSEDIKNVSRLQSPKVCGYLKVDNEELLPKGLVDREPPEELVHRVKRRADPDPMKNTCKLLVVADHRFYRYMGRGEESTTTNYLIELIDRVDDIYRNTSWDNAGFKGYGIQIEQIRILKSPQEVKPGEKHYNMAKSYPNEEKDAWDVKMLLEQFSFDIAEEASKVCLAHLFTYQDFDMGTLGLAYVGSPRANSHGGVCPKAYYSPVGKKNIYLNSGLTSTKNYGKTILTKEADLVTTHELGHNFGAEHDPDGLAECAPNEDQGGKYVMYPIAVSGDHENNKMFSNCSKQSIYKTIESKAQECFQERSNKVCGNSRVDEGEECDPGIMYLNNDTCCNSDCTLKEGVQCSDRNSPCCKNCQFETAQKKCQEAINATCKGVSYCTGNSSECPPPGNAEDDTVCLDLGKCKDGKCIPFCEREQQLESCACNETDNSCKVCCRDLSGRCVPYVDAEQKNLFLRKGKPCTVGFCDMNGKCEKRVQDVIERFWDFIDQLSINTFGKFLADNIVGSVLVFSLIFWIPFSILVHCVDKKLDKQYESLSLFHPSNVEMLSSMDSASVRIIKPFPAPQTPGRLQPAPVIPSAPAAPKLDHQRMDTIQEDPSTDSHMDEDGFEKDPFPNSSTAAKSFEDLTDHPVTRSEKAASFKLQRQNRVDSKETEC
# Sequence of Matrix metalloproteinase-9 (Homo sapiens) (P14780 whole entry): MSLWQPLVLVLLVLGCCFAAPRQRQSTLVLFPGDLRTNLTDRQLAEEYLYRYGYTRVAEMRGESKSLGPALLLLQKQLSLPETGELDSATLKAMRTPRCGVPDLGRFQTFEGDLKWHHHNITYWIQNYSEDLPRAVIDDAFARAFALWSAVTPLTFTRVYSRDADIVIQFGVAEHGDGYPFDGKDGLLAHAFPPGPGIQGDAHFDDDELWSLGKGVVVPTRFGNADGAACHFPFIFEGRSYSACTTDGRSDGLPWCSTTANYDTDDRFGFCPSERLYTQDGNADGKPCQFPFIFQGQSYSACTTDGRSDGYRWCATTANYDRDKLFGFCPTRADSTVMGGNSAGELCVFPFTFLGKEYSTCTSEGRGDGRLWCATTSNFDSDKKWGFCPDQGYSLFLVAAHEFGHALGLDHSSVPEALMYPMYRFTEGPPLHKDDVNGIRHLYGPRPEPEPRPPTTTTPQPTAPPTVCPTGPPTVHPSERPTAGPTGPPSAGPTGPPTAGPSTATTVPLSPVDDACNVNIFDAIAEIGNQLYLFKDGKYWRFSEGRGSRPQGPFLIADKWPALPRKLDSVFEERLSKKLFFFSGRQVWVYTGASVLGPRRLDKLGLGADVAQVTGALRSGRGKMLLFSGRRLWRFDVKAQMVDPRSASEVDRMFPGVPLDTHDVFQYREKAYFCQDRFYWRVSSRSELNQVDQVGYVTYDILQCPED
# Sequence of Macrophage metalloelastase (Homo sapiens) (P39900 106-470 limits assumed): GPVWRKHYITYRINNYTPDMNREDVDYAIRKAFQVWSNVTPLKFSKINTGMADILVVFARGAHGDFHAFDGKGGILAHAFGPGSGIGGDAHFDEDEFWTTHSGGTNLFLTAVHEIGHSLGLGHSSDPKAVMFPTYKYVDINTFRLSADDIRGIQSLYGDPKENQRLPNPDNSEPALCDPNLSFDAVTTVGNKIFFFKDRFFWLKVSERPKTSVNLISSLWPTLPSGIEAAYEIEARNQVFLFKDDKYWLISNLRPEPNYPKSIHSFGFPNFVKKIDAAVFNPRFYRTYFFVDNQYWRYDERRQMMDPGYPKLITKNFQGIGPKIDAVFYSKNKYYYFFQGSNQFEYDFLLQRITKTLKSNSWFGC
smiles,measurement,setting,value
Cc1cc(=O)[nH]c(SCc2ccc(Cl)cc2)n1,inhibition,[1],32.9%
Nc1cc(O)nc(SCc2ccc(Cl)cc2)n1,inhibition,[1],37%
Cc1cccc(CSc2nc(O)c3c(n2)CCCC3)c1,inhibition,[1],inactive
O=c1[nH]c(SCc2coc(-c3cccc(Cl)c3)n2)nc2c1CCC2,inhibition,[1],inactive
Cc1ccc(CSc2nc3c(c(=O)[nH]2)CCC3)cc1,Ki,[2],824 nM
same,IC50,[3],> 40 µM
same,IC50,[4],> 40 µM
Oc1[nH]c(SCc2ccc(Cl)cc2)nc2nncc1-2,inhibition,[1],inactive
CC(=O)Nc1c(O)nc(SCc2ccc(Cl)cc2)nc1O,inhibition,[1],inactive
Cc1cccc(CSc2nc3c(c(=O)[nH]2)CCC3)c1,inhibition,[1],45.2%
CS(=O)(=O)c1ccc(CSc2nc3c(c(=O)[nH]2)CCC3)cc1,inhibition,[1],46.7%
O=c1[nH]c(SCc2ccc(Cl)cc2)nc2c1C(Cc1ccccc1)CC2 (stereo not given),inhibition,[1],37.7%
O=c1[nH]c(SCCc2ccccc2)nc2c1CCC2,inhibition,[1],7.7%
O=C(O)c1ccc(CSc2nc3c(c(=O)[nH]2)CCC3)cc1,inhibition,[1],2.2%
O=C(CSc1nc2c(c(=O)[nH]1)C(Cc1ccccc1)CC2)c1ccccc1 (stereo not given),inhibition,[1],16%
O=c1[nH]c(SCc2ccc(OC(F)(F)F)cc2)nc2c1CCC2,inhibition,[1],34.4%
O=c1[nH]c(SCCCc2ccccc2)nc2c1CCC2,inhibition,[1],7.2%
CCCc1cc(O)nc(SCc2ccc(Cl)cc2)n1,inhibition,[1],inactive
COC(=O)c1ccc(CSc2nc3c(c(=O)[nH]2)CCC3)cc1,inhibition,[1],61%
same,Ki,[2],1530 nM
same,inhibition,[5],inactive
same,inhibition,[6],0%
same,inhibition,[7],26%
same,inhibition,[8],8%
same,inhibition,[9],16%
same,inhibition,[10],31%
same,IC50,[3],> 40 µM
same,IC50,[4],> 40 µM
same,Activity,[11],102%
same,Activity,[12],84.7%
same,Activity,[13],100%
same,Activity,[14],93.8%
same,Activity,[15],80.6%
same,Activity,[16],35.1%
same,Activity,[17],104%
same,Activity,[18],96.4%
C#CCSc1nc2c(c(=O)[nH]1)CCC2,inhibition,[1],10.3%
Oc1nc(SCc2ccc(Cl)cc2)nc2ccsc12,inhibition,[1],36.6%
Cc1oc(-c2cccc(Cl)c2)cc1CSc1nc2c(c(=O)[nH]1)CCC2,inhibition,[1],inactive
CCCCSc1nc(O)c2c(n1)CCC2,inhibition,[1],17.1%
O=C(CSc1nc2c(c(=O)[nH]1)CCC2)c1ccccc1,inhibition,[1],inactive
O=c1[nH]c(SCc2ccc(Cl)cc2)nc(O)c1Cc1ccccc1,inhibition,[1],inactive
Cc1ccccc1S(=O)(=O)Nc1cc(=O)[nH]c(SCc2ccc(Cl)cc2)n1,inhibition,[1],30.5%
O=S(=O)(Nc1cc(O)nc(SCc2ccc(Cl)cc2)n1)c1ccccc1,inhibition,[1],31.2%
Cc1ccc(CSc2nc(O)c3c(n2)CCC3)cc1,inhibition,[1],67%
same,inhibition,[5],inactive
same,inhibition,[6],0%
same,inhibition,[7],19%
same,inhibition,[8],0%
same,inhibition,[9],7%
same,inhibition,[10],20%
same,Activity,[11],106%
same,Activity,[12],97.6%
same,Activity,[13],100%
same,Activity,[14],106%
same,Activity,[15],77.3%
same,Activity,[16],38.6%
same,Activity,[17],100%
same,Activity,[18],101%
Oc1nc(SCc2ccc(Cl)cc2)nc2ccccc12,inhibition,[1],inactive
Oc1nc(SCc2ccc(Cl)cc2)nc2c1CCC2,inhibition,[1],49.1%
same,Ki,[2],3800 nM
same,inhibition,[5],inactive
same,inhibition,[6],0%
same,inhibition,[7],25%
same,inhibition,[8],17%
same,inhibition,[9],10%
same,inhibition,[10],22%
same,IC50,[3],> 40 µM
same,IC50,[4],> 40 µM
same,Activity,[11],92.7%
same,Activity,[12],83%
same,Activity,[13],96%
same,Activity,[14],81.7%
same,Activity,[15],91.6%
same,Activity,[16],44%
same,Activity,[17],107%
same,Activity,[18],105%
Cc1nc(SCc2ccc(Br)cc2)nc(O)c1C,inhibition,[1],55.8%
same,inhibition,[8],20%
